Runt-CBFb FRET: inhibitors of RUNX1 Runt–CBFb binding, primary screen, biochemical, FRET, Cerulean-Runt, Venus-CBFb, uHTS; Runt-related transcription factor 1 (Homo sapiens) + Core-binding factor subunit beta …; actives 0.46% (n = 220,000); AID 1496, 2009; Cerulean-Runt/Venus-CBFb FRET ratio 530/480, 1 h; inhibition, % at 20 µM;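 active means inhibition over about 50% at 20 µM in the single-dose screen, limit read from the data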;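 further: 0% = DMSO wells and 100% = excess unlabeled CBFb competitor control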
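test system = Cerulean-Runt domain fusion protein, energy donor | probe or stimulus = Venus-CBFb binding partner, 100 nM | incubation = two 1 h room-temperature incubations shielded from light | detection = fluorescence energy transfer, 422 nm excitation, 530/480 nm emission | measure = loss of energy transfer signal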
RanGTP-Imp inh: inhibitors of RanGTP-importin-beta interaction, primary screen, biochemical, FRET, CFP-Ran, YFP-importin-beta, homogeneous; inhibition, % (test concentration not listed); cell-free CFP-Ran/YFP-importin-beta FRET ratio; AID 2216, 2009; actives 1.1% (n = 300,000); Ran GTPase (GTP-bound) - importin-beta complex;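 active means more than half of the replicate wells show a fall in the fluorescence ratio signal beyond about 16%, limit read from the data, passing the limit was not always enough; inconclusive means exactly half of the replicate wells pass the set limit; inactive means fewer than half of replicates pass the limit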;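 further: 0% = DMSO wells and 100% = Ran loaded with GDP instead of GTP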
Hck Nef HTS: inhibitors of Nef-activated human Hck kinase, primary screen, biochemical, Z-Lyte FRET, 384-well, Hck-YEEI | Tyrosine-protein kinase HCK (Homo sapiens), P08631 | Recombinant Hck-YEEI plus Nef, Z-Lyte FRET kinase assay | inhibition, % at 20 µM | actives 0.68% (n = 220,000);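 active means Hck-Nef kinase inhibition above about 50%, limit read from the data; inactive means inhibition below that limit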;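 further: 0% = DMSO with Hck plus Nef and 100% = Hck alone without Nef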
Target sequence (P08631 whole entry, looked up): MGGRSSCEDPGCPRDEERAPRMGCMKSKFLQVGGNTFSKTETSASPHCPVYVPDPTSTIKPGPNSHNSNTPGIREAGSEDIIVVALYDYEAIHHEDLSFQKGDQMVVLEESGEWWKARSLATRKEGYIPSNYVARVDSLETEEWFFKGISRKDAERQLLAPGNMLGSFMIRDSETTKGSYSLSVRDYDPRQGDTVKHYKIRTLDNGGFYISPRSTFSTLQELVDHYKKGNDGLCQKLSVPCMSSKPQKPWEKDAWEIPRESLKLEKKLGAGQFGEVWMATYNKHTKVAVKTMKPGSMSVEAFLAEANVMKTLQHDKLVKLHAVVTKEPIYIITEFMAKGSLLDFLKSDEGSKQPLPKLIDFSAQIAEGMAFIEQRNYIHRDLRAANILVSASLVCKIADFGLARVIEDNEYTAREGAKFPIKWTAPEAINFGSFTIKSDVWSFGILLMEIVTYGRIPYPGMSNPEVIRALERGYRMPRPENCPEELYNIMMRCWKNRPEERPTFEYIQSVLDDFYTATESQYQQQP
TbHK1 inh: Trypanosoma brucei hexokinase 1 inhibitors, primary screen, biochemical, G6PDH-coupled NADH absorbance, MLSCN library; hexokinase 1 [Trypanosoma brucei]; recombinant TbHK1, G6PDH-coupled NADH A340; inhibition, % at 10 µM; actives 0.11% (n = 220,000); AID 1430, 2008;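 active means inhibition of 50% or more in the single-dose primary screen; inactive means inhibition below 50%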
Runt-SMMHC FRET: inhibitors of RUNX1 Runt–CBFb-SMMHC binding, primary screen, biochemical, FRET, Cerulean-Runt, Venus-CBFb-SMMHC, uHTS | inhibition, % at 20 µM | Cerulean-Runt/Venus-CBFb-SMMHC FRET ratio 530/480, 1 h | actives 0.74% (n = 220,000);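 active means mean inhibition across duplicate retests at 20 µM reaching about 50%, limit read from the data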;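 further: 0% = DMSO wells and 100% = wells with excess untagged CBFb-SMMHC; inhibitors lower the FRET ratio by blocking Runt binding to CBFb-SMMHC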
YIC counter: YIC intramolecular FRET probe signal interference, dose response, counter-screen for RanGTP-importin-beta inhibitor project, biochemical, fluorescence FRET; AID 435026, 2010; Purified YIC probe, intramolecular FRET ratio YFP/CFP; IC50, µM; shares compounds with RanGTP-Imp inh; actives 40% (n = 1,000);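 active means fitted half-maximal inhibitory concentration no more than tenfold above the top dose tested; inconclusive means flat fit with 30 to 70% activity, or poor fit; inactive means half-maximal concentration beyond tenfold above the top dose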
The depositor's hits bear a star; i = inactive; u = inconclusive; x = not tested or not shown. Rows were chosen to be rich in hits. Some 1.9% of all compounds tested hit in one or more screens of this group.

SMILES | Runt-CBFb FRET | RanGTP-Imp inh | Hck Nef HTS | TbHK1 inh | Runt-SMMHC FRET | YIC counter
COc1ccccc1C(=O)NC(=S)Nc1ccc(N2CCCC2)cc1 | 1.3 | 19.7* | 2.5 | -23.3 | 1.7 | >50
Cc1ccc(C2C(C#N)=C(N)Oc3cc4c(cc32)OCO4)cc1 (centres undefined) | 23.9 | 11.9 | 4.9 | -1.9 | 33.2 | x
CC1(C)Cc2c(C#N)c(NC3CCCCC3)nc(-c3ccco3)c2CO1 | 7.6 | 10.5 | 35.2 | 3.7 | 9.3 | x
CC(C)(C)CC(=O)Nc1nnc(SCC(=O)N2CCCCC2)s1 | x | -0.7 | x | x | x | x
N=c1c(S(=O)(=O)c2ccc(Br)cc2)cc2c(=O)n3ccccc3nc2n1C1CCCCC1 | x | 21.8* | x | x | x | >50
CC(C)c1ccc(NC(=O)C2CCC(CNC(=O)[C@@H]3Cc4ccccc4CN3)CC2)cc1 (some centres undefined) | x | 7.3 | x | x | x | x
Nc1ccccc1C(=O)NNc1c2ccccc2nc2ccccc12 | 3.4 | 32.7* | 22.7 | -1.5 | 7.2 | >50
COc1ccccc1C(=O)NC(=S)Nc1ccccc1N1CCCC1 | x | 3.8 | x | x | x | x
O=C(O)C1CCCN1c1ncccc1[N+](=O)[O-] (centres undefined) | 0.1 | x | 15.4 | 2.2 | -8.4 | x
COC(=O)c1cc(NC(=O)c2ccc([N+](=O)[O-])cc2)c(=O)oc1C | 9.5 | 17.6* | -13.4 | -8.8 | 2.3 | >50
COc1cc2sc3ccc(C#Cc4ccc(N)cc4)cc3c(=O)c2cc1OC | x | 4.8 | x | x | x | x
CCC(=O)Nc1nnc(/C=C/c2ccc(OC)cc2)s1 | -2.2 | 1.0 | 2.5 | -16.6 | 0.6 | x
Cc1cc(=O)oc2c(C)c(OC(=O)c3ccco3)ccc12 | x | 0.9 | x | x | x | x
Cc1ccc2nc(-c3cccc(NC(=O)c4ccco4)c3)[nH]c2c1 | -0.7 | 0.4 | 1.5 | 3.4 | -7.4 | x
COc1ccc2cc(C(=O)N/N=C/c3sc4ccccc4c3O)ccc2c1 | -38.8 | 22.5* | -8.7 | -3.9 | -175.4 | i
COc1cc([C@@H]2[C@H]3CN(C)CC=C3C(C#N)=C(N)C2(C#N)C#N)cc2c1OCO2 | 29.5 | 23.9* | 10.0 | -3.1 | 62.0* | 5.69*
Cc1ccc(S(=O)(=O)/C(C#N)=C/c2c(N3CCN(Cc4ccccc4)CC3)nc3ccccn3c2=O)cc1 | x | -0.9 | x | x | x | x
Cc1ccc(S(=O)(=O)N2CCC(C(=O)O)CC2)cc1 | -0.8 | 2.9 | 23.9 | 0.5 | -2.6 | x
COc1ccc(NC(=O)COC(C)=O)cc1Cl | 1.0 | 20.6* | 0.5 | -0.2 | -1.1 | >50
Cc1cccc(C)c1N1CCN(S(=O)(=O)c2ccc(F)cc2)CC1 | -0.2 | 18.9* | 3.4 | 10.8 | -0.7 | >50
COc1ccc(-n2cnc3cc(NCc4cccs4)ccc32)cc1 | -0.7 | 18.7* | 12.1 | 3.1 | 1.0 | >50
Cc1nc(N)c(C#N)c(-c2ccccc2)c1C | -1.1 | 1.7 | 0.6 | -5.1 | 1.6 | x
O=C(CN1CCOCC1)NNc1c2ccccc2nc2ccccc12 | 13.3 | 19.1* | 11.5 | -12.6 | 7.7 | >50
Cc1ccc(CN2CCNC(=O)C2CC(=O)N2CCN(c3ncccn3)CC2)o1 (centres undefined) | 2.1 | -0.8 | 21.3 | -1.2 | -0.8 | x
OCCC1CN(Cc2cccn2-c2cccnc2)CCN1Cc1ccc(F)cc1 (centres undefined) | -0.3 | 26.9* | 14.4 | -0.9 | -0.7 | >50
SMILES | Runt-CBFb FRET | RanGTP-Imp inh | Hck Nef HTS | TbHK1 inh | Runt-SMMHC FRET | YIC counter
COc1ccccc1S(=O)Cc1ccc(C(=O)O)o1 (centres undefined) | x | 20.4* | 0.8 | -1.0 | 2.7 | >50
COc1ccc(/C=C2\SC(=S)N(C(Cc3ccccc3)C(=O)O)C2=O)cc1 (centres undefined) | 8.9 | 1.2 | 34.0 | -7.6 | 2.7 | x
COC(CNC(=O)[C@H](Cc1ccccc1)N1Cc2ccccc2C1=O)OC | x | 4.2 | x | x | x | x
O=C(NNc1c2ccccc2nc2ccccc12)c1ccc(Cl)cc1 | x | 20.2* | x | x | x | >50
COc1cc(C(=O)Oc2c(CN3CCOCC3)cc(Cl)c3cccnc23)cc(OC)c1OC | 1.1 | 16.1* | -0.1 | -14.3 | 1.4 | >50
COc1ccc(CCNC(=O)c2cc3c(=O)n4ccccc4nc3n(CC3CCCO3)c2=N)cc1OC (centres undefined) | x | 18.2* | x | x | x | 27.5*
COc1cccc(NC(=O)CSc2ncc(S(=O)(=O)c3ccccc3)c(=O)[nH]2)c1 | -0.7 | 30.4* | 12.5 | -6.9 | -0.4 | >50
O=C(Nc1ccccc1C(=O)N1CCCC1)c1ncoc1-c1cccc(Cl)c1 | x | 3.5 | x | x | x | x
FC(F)(F)c1cnc(Oc2cccc3ccccc23)c(Cl)c1 | -1.6 | -2.8 | -1.8 | 33.3 | 2.1 | x
COC(=O)C1=CN(Cc2ccc(OC)c(OC)c2)C=C(C(=O)OC)C1c1cccc(O)c1 | x | 19.4* | x | x | x | 17.5*
COc1ccc(C(=O)/C=C/c2ccsc2)cc1CSCC(=O)O | x | -2.3 | x | x | x | x
COc1ccc(C(=O)Oc2c(CN3CCOCC3)cc(Cl)c3cccnc23)cc1 | 3.6 | 25.2* | -0.7 | -2.9 | 1.8 | >50
Cc1ccc(NC(=O)c2ccc(NS(=O)(=O)c3ccc4[nH]c(=O)[nH]c4c3)cc2)nc1 | x | 1.4 | x | x | x | x
Cc1nc(Nc2cnc(/C=C/c3cc(C(=O)Nc4cccc(C(F)(F)F)c4)ccc3C)cn2)cc(N2CCNCC2)n1 | x | 41.2* | x | x | x | 18.2*
CCCc1c2ccccc2nc2ccccc12 | 18.7 | 21.4* | 8.8 | -7.8 | 51.8* | 9.61*
COC(=O)c1c(C)n(-c2ccccc2)c2ccc(O)cc12 | -0.1 | -2.6 | 9.0 | -1.8 | 18.1 | x
CC(C)CCNC(=O)C(c1ccco1)N(Cc1ccccc1)C(=O)c1snc(C(N)=O)c1N (centres undefined) | -3.5 | 30.1* | 3.7 | -2.3 | 5.6 | >50
COc1ccc(Cn2c(O)c(C=Nc3ccc(OC)cc3)c3ccccc3c2=O)cc1 | -165.7 | 29.0* | 2.4 | -15.5 | -24.9 | >26
COc1ccc(CCNC(=O)c2cc3c(=O)n4ccccc4nc3n(C3CCCCC3)c2=N)cc1OC | x | 23.5* | x | x | x | 25.9*
COc1ccc(S(=O)(=O)N2CCCOC2CNC(=O)C(=O)NCc2ccccc2F)cc1C (centres undefined) | x | -0.1 | x | x | x | x
O=C(Nc1ccc2c(c1)OCO2)c1cnn2c(C(F)(F)F)cc(-c3ccco3)nc12 | -4.7 | x | 1.0 | -21.4 | -4.8 | x
COc1cccc(N2CCN(C(=O)c3cc4c(=O)n(Cc5ccccc5)ccc4nc3C)CC2)c1 | x | 16.2* | x | x | x | >50
S=C(NCCc1ccccc1)NC1CC2CCC(C1)N2Cc1ccccc1 (centres undefined) | -2.2 | 2.1 | 22.0 | 16.8 | 39.1 | x
